Assay results reported in ChEMBL document CHEMBL5653631, “A Potent and Selective ULK1 Inhibitor Suppresses Autophagy and Sensitizes Cancer Cells to Nutrient Stress” (iScience, 2018).

Columns and labels:
[1] = molecular target: Transcription initiation factor TFIID subunit 1-like (Homo sapiens) (UniProt Q8IZX4); assay: Inhibition of human recombinant TAF1L at 500 nM in presence of ATP by radiometric assay relative to control
[2] = molecular target: T1, Tyrosine-protein kinase ITK/TSK (Homo sapiens) (UniProt Q08881); assay: Inhibition of human recombinant ITK at 15 nM related to control ULK1
T1 sequence (whole entry): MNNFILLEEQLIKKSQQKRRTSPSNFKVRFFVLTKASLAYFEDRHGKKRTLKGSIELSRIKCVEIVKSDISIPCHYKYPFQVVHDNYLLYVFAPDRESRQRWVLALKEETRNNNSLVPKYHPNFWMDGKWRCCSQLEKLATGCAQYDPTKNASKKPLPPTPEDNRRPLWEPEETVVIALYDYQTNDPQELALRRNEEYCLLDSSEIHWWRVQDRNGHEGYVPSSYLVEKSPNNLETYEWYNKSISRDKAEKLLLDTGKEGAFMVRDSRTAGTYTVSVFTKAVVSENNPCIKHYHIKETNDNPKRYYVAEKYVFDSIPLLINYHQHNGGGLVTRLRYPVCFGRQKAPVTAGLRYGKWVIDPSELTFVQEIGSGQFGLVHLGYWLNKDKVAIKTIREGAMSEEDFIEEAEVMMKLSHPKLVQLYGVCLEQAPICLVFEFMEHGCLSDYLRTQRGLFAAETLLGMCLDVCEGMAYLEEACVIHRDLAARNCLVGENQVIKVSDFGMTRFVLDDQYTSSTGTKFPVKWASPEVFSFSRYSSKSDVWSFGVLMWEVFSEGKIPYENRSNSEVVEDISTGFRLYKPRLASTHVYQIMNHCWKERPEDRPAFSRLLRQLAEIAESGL

[3] = molecular target: Serine/threonine-protein kinase N2 (Homo sapiens) (UniProt Q16513); assay: Inhibition of human recombinant PKN2 at 15 nM related to control ULK1
Sequence of Serine/threonine-protein kinase N2 (Homo sapiens) (Q16513 whole entry, looked up): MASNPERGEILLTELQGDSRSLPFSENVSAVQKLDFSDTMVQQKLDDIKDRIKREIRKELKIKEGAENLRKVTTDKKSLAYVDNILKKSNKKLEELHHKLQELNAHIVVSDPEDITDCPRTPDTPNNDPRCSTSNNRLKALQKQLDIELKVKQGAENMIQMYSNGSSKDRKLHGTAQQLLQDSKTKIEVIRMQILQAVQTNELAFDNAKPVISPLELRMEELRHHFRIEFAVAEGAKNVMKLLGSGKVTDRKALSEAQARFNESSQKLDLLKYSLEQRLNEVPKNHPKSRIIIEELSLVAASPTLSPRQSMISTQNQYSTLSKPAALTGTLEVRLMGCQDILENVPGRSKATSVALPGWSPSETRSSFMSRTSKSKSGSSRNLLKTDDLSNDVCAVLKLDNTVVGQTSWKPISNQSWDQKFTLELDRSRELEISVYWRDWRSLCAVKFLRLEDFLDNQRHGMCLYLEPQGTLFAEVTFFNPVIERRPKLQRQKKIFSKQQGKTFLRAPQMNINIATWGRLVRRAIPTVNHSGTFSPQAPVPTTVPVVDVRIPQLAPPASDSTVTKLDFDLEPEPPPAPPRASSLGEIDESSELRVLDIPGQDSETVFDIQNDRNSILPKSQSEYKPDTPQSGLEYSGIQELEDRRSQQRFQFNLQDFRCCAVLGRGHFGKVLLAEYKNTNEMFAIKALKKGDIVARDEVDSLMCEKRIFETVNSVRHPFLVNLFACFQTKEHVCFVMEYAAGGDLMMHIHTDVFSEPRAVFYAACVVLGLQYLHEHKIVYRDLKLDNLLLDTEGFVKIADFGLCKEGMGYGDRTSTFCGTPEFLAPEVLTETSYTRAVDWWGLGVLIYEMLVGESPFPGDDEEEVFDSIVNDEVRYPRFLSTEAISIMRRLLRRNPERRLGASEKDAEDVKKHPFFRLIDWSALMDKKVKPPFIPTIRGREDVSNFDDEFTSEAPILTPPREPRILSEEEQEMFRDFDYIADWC

[4] = molecular target: Proto-oncogene tyrosine-protein kinase receptor Ret (Homo sapiens) (UniProt P07949); assay: Inhibition of human recombinant RET at 15 nM related to control ULK1
[5] = molecular target: T2, Cytoplasmic tyrosine-protein kinase BMX (Homo sapiens) (UniProt P51813); assay: Inhibition of human recombinant BMX at 15 nM in presence of ATP by radiometric assay relative to control
T2 sequence (whole entry): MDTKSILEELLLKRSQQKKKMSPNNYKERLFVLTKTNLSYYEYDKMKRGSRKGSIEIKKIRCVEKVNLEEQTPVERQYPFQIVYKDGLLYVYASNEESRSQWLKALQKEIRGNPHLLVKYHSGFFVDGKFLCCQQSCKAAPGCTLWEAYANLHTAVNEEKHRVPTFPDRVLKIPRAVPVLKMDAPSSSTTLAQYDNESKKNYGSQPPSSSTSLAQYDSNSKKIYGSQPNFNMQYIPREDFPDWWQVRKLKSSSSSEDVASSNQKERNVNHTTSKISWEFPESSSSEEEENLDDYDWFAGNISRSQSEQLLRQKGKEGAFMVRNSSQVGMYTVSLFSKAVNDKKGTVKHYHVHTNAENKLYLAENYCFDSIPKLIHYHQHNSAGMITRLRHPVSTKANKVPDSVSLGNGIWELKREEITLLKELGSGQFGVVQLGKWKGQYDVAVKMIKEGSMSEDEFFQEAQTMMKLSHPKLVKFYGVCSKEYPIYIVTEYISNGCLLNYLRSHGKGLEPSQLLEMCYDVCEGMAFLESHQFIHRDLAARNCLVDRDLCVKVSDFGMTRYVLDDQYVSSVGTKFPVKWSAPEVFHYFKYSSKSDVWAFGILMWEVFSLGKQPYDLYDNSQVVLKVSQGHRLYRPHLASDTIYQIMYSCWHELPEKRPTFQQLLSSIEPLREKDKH
How it was run: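 Part of a radiometric in vitro activity panel of 327 recombinant human kinases. Each kinase was tested in duplicate at one inhibitor concentration. Activity remaining was expressed as a percentage of the vehicle control, and percent inhibition was taken as 100 minus that value.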

[6] = molecular target: Rho-associated protein kinase 1 (Homo sapiens) (UniProt Q13464); assay: Inhibition of human recombinant ROCK1 at 15 nM in presence of ATP by radiometric assay relative to control
[7] = molecular target: T3, Dual specificity mitogen-activated protein kinase kinase 6 (Homo sapiens) (UniProt P52564); assay: Inhibition of human recombinant MAP2K6 at 40 nM related to control ULK1
T3 sequence (whole entry): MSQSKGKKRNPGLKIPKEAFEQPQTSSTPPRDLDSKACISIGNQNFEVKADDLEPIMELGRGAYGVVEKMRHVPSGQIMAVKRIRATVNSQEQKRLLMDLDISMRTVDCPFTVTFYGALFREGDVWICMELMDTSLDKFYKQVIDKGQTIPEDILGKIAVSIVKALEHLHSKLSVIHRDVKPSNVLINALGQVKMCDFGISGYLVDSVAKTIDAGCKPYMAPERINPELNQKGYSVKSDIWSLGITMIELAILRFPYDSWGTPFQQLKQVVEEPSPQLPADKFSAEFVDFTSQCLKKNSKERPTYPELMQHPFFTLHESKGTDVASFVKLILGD

[8] = molecular target: T4, Serine/threonine-protein kinase 17A (Homo sapiens) (UniProt Q9UEE5); assay: Inhibition of human recombinant DRAK1 at 40 nM in presence of ATP by radiometric assay relative to control
T4 sequence (whole entry): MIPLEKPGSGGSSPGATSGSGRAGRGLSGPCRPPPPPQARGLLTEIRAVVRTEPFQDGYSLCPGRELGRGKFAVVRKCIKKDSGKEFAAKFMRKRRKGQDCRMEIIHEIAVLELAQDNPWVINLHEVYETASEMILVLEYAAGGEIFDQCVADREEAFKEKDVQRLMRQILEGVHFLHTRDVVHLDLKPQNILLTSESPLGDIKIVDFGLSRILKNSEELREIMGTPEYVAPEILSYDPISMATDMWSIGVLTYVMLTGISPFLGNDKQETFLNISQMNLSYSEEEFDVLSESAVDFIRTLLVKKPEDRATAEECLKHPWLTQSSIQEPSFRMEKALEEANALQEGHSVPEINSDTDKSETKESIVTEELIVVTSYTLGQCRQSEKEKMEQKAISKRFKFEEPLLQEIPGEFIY

[9] = molecular target: Phosphorylase b kinase gamma catalytic chain, skeletal muscle/heart isoform (Homo sapiens) (UniProt Q16816); assay: Inhibition of human recombinant PHKg1 at 40 nM related to control ULK1
Sequence of Phosphorylase b kinase gamma catalytic chain, skeletal muscle/heart isoform (Homo sapiens) (Q16816 whole entry, looked up, canonical isoform): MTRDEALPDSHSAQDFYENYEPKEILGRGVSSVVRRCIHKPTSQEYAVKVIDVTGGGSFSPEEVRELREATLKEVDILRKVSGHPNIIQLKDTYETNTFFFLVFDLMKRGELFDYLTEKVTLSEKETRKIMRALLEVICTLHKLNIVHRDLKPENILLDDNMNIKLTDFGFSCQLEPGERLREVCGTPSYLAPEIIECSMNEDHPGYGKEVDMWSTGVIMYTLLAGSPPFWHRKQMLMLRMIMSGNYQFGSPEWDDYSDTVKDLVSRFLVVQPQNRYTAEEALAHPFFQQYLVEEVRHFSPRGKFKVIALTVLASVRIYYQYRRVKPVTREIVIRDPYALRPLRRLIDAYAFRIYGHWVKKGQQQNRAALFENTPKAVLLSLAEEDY

[10] = molecular target: Mitogen-activated protein kinase kinase kinase 10 (Homo sapiens) (UniProt Q02779); assay: Inhibition of human recombinant MLK2 at 40 nM in presence of ATP by radiometric assay relative to control
Sequence of Mitogen-activated protein kinase kinase kinase 10 (Homo sapiens) (Q02779 whole entry, looked up): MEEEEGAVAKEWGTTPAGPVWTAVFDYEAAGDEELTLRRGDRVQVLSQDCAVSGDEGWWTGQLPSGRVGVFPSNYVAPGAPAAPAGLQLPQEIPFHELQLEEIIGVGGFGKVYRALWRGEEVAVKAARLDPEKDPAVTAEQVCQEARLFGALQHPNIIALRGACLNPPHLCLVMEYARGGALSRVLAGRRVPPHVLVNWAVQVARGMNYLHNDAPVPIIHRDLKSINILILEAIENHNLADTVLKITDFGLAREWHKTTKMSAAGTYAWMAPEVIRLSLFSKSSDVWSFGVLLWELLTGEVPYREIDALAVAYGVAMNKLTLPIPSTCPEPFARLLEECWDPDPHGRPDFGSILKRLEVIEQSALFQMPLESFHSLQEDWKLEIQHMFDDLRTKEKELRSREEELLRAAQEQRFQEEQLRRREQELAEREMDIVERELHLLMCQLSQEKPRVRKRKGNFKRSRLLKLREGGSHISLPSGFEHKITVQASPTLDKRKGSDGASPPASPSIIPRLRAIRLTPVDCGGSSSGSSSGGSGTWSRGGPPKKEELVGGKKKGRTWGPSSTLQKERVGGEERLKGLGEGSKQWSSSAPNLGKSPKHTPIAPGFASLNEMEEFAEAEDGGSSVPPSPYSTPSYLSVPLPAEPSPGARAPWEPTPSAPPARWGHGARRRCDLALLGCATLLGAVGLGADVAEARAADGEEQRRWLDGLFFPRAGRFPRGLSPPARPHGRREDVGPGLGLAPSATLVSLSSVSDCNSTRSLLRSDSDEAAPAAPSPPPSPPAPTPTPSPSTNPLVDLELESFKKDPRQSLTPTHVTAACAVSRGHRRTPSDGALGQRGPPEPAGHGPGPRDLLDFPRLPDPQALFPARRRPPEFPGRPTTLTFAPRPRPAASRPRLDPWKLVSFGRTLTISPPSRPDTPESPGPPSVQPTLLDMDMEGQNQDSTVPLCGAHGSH

[11] = molecular target: Bone morphogenetic protein receptor type-1B (Homo sapiens) (UniProt O00238); assay: Inhibition of human recombinant BMPR1B at 40 nM related to control ULK1
Sequence of Bone morphogenetic protein receptor type-1B (Homo sapiens) (O00238 whole entry): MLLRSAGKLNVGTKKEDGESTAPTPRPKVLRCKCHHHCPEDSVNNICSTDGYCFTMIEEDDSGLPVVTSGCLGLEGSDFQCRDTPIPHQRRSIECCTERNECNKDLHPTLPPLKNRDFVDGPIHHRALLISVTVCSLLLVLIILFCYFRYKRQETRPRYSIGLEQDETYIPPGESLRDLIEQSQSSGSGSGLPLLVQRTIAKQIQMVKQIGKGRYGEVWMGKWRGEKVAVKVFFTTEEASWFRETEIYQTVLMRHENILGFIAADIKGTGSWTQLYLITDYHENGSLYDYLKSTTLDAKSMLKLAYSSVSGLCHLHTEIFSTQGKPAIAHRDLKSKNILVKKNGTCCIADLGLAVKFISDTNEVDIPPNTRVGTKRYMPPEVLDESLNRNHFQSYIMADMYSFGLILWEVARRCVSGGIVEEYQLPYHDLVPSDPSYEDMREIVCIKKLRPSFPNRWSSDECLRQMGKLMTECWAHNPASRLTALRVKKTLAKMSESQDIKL
How it was run: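 Radiometric activity assays in a panel of 327 human recombinant kinases, each run in duplicate at one inhibitor concentration. Activity remaining is expressed as percent of vehicle control, and percent inhibition is calculated as 100% minus percent activity remaining.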

Sequence of Transcription initiation factor TFIID subunit 1-like (Homo sapiens) (Q8IZX4 whole entry): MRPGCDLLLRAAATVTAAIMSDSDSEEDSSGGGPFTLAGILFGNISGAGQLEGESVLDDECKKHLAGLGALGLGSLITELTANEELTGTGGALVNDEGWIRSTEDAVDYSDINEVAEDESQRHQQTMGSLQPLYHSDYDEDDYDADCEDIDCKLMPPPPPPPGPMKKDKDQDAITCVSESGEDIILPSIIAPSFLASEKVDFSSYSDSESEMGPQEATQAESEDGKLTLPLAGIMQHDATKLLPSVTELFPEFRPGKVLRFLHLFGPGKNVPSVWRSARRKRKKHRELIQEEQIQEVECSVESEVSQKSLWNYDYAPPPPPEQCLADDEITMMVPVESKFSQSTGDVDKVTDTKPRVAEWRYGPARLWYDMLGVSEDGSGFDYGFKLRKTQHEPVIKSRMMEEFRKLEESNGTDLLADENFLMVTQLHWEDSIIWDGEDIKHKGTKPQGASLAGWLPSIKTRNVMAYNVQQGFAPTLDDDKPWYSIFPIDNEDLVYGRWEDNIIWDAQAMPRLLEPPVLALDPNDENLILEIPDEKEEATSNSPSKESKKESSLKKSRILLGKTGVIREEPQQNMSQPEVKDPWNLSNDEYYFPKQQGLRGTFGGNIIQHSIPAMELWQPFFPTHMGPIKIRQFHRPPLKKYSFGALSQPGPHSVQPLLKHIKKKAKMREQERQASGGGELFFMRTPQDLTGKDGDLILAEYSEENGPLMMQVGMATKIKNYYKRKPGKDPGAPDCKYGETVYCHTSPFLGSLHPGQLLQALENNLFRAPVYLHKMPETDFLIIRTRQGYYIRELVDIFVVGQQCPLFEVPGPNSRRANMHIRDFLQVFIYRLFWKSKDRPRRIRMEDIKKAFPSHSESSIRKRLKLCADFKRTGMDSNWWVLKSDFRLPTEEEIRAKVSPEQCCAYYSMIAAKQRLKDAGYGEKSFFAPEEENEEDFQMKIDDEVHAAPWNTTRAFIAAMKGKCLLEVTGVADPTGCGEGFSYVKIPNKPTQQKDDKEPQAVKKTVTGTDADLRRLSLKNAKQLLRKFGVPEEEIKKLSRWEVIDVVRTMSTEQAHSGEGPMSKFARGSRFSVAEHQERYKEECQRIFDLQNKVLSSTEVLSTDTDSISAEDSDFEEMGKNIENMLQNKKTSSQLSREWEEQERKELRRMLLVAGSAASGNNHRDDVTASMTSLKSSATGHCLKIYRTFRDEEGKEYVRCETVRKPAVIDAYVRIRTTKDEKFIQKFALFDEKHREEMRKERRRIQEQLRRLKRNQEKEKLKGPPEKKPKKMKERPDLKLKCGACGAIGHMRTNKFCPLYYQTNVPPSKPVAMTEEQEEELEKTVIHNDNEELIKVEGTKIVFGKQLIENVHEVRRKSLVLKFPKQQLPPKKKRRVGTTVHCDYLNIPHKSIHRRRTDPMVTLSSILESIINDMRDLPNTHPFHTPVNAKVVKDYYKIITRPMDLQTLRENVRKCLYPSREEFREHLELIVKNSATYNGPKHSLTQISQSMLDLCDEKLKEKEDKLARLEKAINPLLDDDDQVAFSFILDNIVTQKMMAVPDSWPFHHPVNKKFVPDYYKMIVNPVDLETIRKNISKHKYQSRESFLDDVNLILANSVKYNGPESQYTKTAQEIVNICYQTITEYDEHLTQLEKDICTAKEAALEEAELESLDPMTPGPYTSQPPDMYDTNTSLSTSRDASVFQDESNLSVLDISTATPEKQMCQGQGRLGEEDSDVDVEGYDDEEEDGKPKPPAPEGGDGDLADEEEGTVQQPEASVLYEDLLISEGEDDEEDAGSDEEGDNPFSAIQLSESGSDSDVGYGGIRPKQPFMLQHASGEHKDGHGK

CNC(=O)c1ccccc1Oc1nc(Nc2cc(OC)c(OC)c(OC)c2)ncc1Br
inhibition [1]: 0%

CC(C)[C@H](NC(=O)c1cc(-c2cnn3cc(-c4ccc(OCCN5CCCCC5)cc4)cnc23)cs1)C(F)(F)F
fold change (FC) [2]: 0.05
fold change (FC) [3]: 0
fold change (FC) [4]: 0.16
inhibition [5]: 6%
inhibition [6]: 8%

O=C(N[C@@H](C1CC1)C(F)(F)F)c1cc(-c2cnn3cc(-c4ccc(F)cc4)cnc23)cs1
fold change (FC) [7]: 0
inhibition [8]: 78%
fold change (FC) [9]: 0.16
inhibition [10]: 0%
fold change (FC) [11]: 0
